From ChEMBL document CHEMBL1152850, “Efficient inhibition of the Alzheimer's disease beta-secretase by membrane targeting” (Science, 2008)
Blank lines part the entries; values can stand above or below the molecule they belong to. Active and inactive are the calls of the source. The rule behind the calls is not given here. Square brackets hold non-standard residues; d marks the D form. Peptide text beside a SMILES is read from it. * marks the point of attachment. Piperazinyl(4-RhodamineB) = CCN(CC)c1ccc2c(-c3ccccc3C(=O)N3CCN(*)CC3)c3ccc(=[N+](CC)CC)cc-3oc2c1; X4 = CC(C)CCC[C@@H](C)[C@H]1CC[C@H]2[C@@H]3CC[C@H]4C[C@@H](OCC(=O)*)CC[C@]4(C)[C@H]3CC[C@]12C; X1 = CC(C)CCC[C@@H](C)[C@H]1CC[C@H]2[C@@H]3CCC4C[C@@H](O*)CC[C@]4(C)[C@H]3CC[C@]12C; Sta = CC(C)C[C@H](N)[C@@H](O)CC(=O)O; PEG4 = NCCOCCOCCOCCOCCC(=O)O; PEG3 = NCCOCCOCCOCCC(=O)O; X3 = CCCCCCCCCCCCCCCCO*; X2 = CCCCCCCCCCCCCCO*; βAla = NCCC(=O)O

Key:
[1] = target: Beta-secretase 1 (Homo sapiens) (UniProt P56817); test: Inhibition of BACE1 mediated APP cleavage in human HeLa cells expressing swAPP at 200 nM by electrochemiluminescence assay; type: cell-based
Beta-secretase 1 (Homo sapiens), sequence (P56817 whole entry, the tested form may be a part): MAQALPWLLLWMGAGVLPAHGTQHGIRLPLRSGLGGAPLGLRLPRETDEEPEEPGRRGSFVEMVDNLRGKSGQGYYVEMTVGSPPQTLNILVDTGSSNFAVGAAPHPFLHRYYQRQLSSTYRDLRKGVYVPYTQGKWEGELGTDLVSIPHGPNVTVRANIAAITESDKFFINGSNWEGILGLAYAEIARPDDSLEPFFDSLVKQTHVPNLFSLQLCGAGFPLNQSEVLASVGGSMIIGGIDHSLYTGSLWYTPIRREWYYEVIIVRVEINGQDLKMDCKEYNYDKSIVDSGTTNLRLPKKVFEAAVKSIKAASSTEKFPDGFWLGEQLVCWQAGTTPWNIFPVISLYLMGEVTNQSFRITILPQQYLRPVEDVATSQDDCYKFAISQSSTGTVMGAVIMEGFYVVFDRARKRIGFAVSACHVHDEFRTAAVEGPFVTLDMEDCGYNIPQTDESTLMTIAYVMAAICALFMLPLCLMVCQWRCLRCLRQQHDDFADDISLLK

[2] = target: Beta-secretase 1 (Homo sapiens) (UniProt P56817); test: Inhibition of BACE1 mediated APP cleavage in human HeLa cells expressing swAPP at 2 uM after 4 hrs by immunoblot; type: cell-based
[3] = target: Beta-secretase 1 (Homo sapiens) (UniProt P56817); test: Inhibition of BACE1 mediated APP cleavage in human HeLa cells expressing swAPP assessed as amyloid beta production at 2 uM after 4 hrs by immunoblot; type: cell-based
[4] = target: Beta-secretase 1 (Mus musculus) (UniProt P56818); test: Inhibition of BACE1 mediated APP cleavage in mouse N2a cells expressing swAPP by electrochemiluminescence assay; type: cell-based
Beta-secretase 1 (Mus musculus), sequence (P56818 whole entry): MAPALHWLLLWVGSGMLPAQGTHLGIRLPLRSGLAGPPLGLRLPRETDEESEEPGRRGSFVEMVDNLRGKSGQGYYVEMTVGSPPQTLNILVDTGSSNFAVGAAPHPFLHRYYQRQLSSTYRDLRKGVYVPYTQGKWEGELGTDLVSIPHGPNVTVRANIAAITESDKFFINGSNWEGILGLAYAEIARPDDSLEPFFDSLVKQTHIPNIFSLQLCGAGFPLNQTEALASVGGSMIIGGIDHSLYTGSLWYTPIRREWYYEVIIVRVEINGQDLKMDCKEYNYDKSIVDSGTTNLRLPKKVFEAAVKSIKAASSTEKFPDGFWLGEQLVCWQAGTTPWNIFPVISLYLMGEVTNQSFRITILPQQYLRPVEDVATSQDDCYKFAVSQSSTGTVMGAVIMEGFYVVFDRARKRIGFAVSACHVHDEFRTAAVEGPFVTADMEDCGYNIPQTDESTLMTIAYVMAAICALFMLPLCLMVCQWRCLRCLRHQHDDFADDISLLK

[5] = target: Beta-secretase 1 (Homo sapiens) (UniProt P56817); test: Inhibition of BACE1 mediated APP cleavage in human HeLa cells expressing swAPP assessed as amyloid beta production using rhodamine-labeled compound at 2 uM; type: cell-based
Summary of the method: (§1)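 Rhodamine-labeled inhibitors at 2 μM on HeLa-swAPP cells; medium analyzed by ECL for sAPPβ and Aβ40, with viability (percent survival). Means ± SD, representative of three independent experiments.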

[6] = target: Beta-secretase 1 (Homo sapiens) (UniProt P56817); test: Inhibition of BACE1 mediated APP cleavage in human HeLa cells expressing swAPP assessed as beta cleaved ectodomain of APP level using rhodamine-labeled compound at 0.1 mM; type: cell-based
Summary of the method: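 HeLa-swAPP cells treated with a range of concentrations of the sterol-linked inhibitor; β-cleaved ectodomain detected by immunostaining and imaging, nuclei counterstained with DAPI.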

[7] = target: Beta-secretase 1 (Homo sapiens) (UniProt P56817); test: Inhibition of BACE1 mediated APP cleavage in human HeLa cells expressing swAPP assessed as as beta cleaved ectodomain of APP level using rhodamine-labeled compound at 2 uM; type: cell-based; summary of the method: as §1
HeLa [8] = test: Increase in alpha secretase mediated APP cleavage in human HeLa cells expressing swAPP assessed as alpha cleaved ectodomain of APP at 200 nM by electrochemiluminescence assay; type: cell-based
HeLa [9] = test: Increase in alpha secretase mediated APP cleavage in human HeLa cells expressing swAPP at 2 uM after 4 hrs by immunoblot; type: cell-based
Drosophila [10] = test: Reduction on lethality of Drosophila UAS-APP/UAS-APP; UAS-BACE523/UAS-BACE523 flies expressing BACE mutant assessed as increase in survival by measuring eclosion numbers 4 mM dosed in diet; type: functional, organism-based
Mus musculus = test: Reduction in amyloid beta production in transgenic swAPP/PSDE9 mouse expressing APP KM670/671NL mutant and presenilin-1 […] at 10 mM dosed stereotaxically into hippocampus after 4 hrs; type: functional, organism-based
Summary of the method: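 APPsw/PSΔE9 transgenic mice given a stereotaxic injection into the hippocampus, with DMSO as solvent control; hippocampal Aβ measured 4 hours later. Means ± SD, Student t test.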

Drosophila [11] = test: Reduction on lethality of Drosophila w:actin-GAL4/Cyo;UASDPsn/Tm3 flies expressing presenilin mutant assessed as increase in survival by measuring eclosion numbers 4 mM dosed in diet; type: functional, organism-based
[12] = target: Beta-secretase 1 (Homo sapiens) (UniProt P56817); test: Inhibition of BACE1 mediated APP cleavage in human HeLa cells expressing swAPP at 200 nM after 4 hrs; type: cell-based
Summary of the method: (§2)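 HeLa-swAPP cells incubated with compounds at 20 nM or 200 nM for 4 hours; harvested medium assayed for sAPPβ and expressed as percent inhibition of β cleavage, mean ± SD.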

[13] = target: Beta-secretase 1 (Homo sapiens) (UniProt P56817); test: Inhibition of BACE1 mediated APP cleavage in human HeLa cells expressing swAPP at 20 nM after 4 hrs; type: cell-based; summary of the method: as §2
[14] = target: Beta-secretase 1 (Homo sapiens) (UniProt P56817); test: Inhibition of BACE1 ectodomain relative to control
[15] = target: Beta-secretase 1 (Homo sapiens) (UniProt P56817); test: Inhibition of BACE1 mediated APP cleavage in human HeLa cells expressing swAPP assessed as as beta cleaved ectodomain of APP level; type: cell-based

Structure (SMILES): CC(C)CCC[C@@H](C)[C@H]1CC[C@H]2[C@@H]3CCC4C[C@@H](OC(=O)C[C@H](NC(=O)CCOCCOCCOCCOCCNC(=O)CCOCCOCCOCCNC(=O)CCOCCOCCOCCOCCNC(=O)CCOCCOCCOCCNC(=O)CCOCCOCCOCCOCCNC(=O)[C@H](Cc5ccccc5)NC(=O)[C@H](CCC(=O)O)NC(=O)[C@H](C)NC(=O)[C@@H](NC(=O)C[C@H](O)[C@H](CC(C)C)NC(=O)[C@H](CC(N)=O)NC(=O)[C@@H](NC(=O)[C@@H](N)CCC(=O)O)C(C)C)C(C)C)C(N)=O)CC[C@]4(C)[C@H]3CC[C@]12C (stereo partly specified) (H-EVN[Sta]VAEF[PEG4][PEG3][PEG4][PEG3][PEG4]D(X1)-NH2)
inhibition [2]: Active | inhibition [3]: Active | inhibition [4]: Active | inhibition [5]: Active | inhibition [6]: Active | inhibition [7]: Active | inhibition (HeLa [8]): Active | inhibition (HeLa [9]): Active | inhibition (Drosophila [10]): Active | Activity (Mus musculus): Active | inhibition (Drosophila [11]): Active

Structure (SMILES): CCCCCCCCCCCCCCCCOC(=O)C[C@H](NC(=O)CCOCCOCCOCCOCCNC(=O)CCOCCOCCOCCNC(=O)CCOCCOCCOCCOCCNC(=O)CCOCCOCCOCCNC(=O)CCOCCOCCOCCOCCNC(=O)[C@H](Cc1ccccc1)NC(=O)[C@H](CCC(=O)O)NC(=O)[C@H](C)NC(=O)[C@@H](NC(=O)C[C@H](O)[C@H](CC(C)C)NC(=O)[C@H](CC(N)=O)NC(=O)[C@@H](NC(=O)[C@@H](N)CCC(=O)O)C(C)C)C(C)C)C(N)=O (H-EVN[Sta]VAEF[PEG4][PEG3][PEG4][PEG3][PEG4]D(X3)-NH2)
inhibition [12]: Active | inhibition [13]: Active

Structure (SMILES): CC(C)C[C@H](NC(=O)[C@H](CC(N)=O)NC(=O)[C@@H](NC(=O)[C@@H](N)CCC(=O)O)C(C)C)[C@@H](O)CC(=O)N[C@H](C(=O)N[C@@H](C)C(=O)N[C@@H](CCC(=O)O)C(=O)N[C@@H](Cc1ccccc1)C(N)=O)C(C)C (HELM PEPTIDE1{E.V.N.[CC(C)C[C@H](N[*:1])[C@@H](O)CC(=O)[*:2]].V.A.E.F.[am]}$$$$V2.0)
inhibition [14]: Active | inhibition [4]: inactive | inhibition [15]: inactive | inhibition (Mus musculus): inactive

Structure (SMILES): CCN(CC)c1ccc2c(-c3ccccc3C(=O)N3CCN(C(=O)CC[C@H](NC(=O)CCNC(=O)[C@H](CCCN=C(N)N)NC(=O)[C@H](CCCN=C(N)N)NC(=O)CO[C@H]4CC[C@@]5(C)[C@@H](CC[C@@H]6[C@@H]5CC[C@]5(C)[C@@H]([C@H](C)CCCC(C)C)CC[C@@H]65)C4)C(=O)NCCC(=O)NCC(=O)N[C@@H](CCC(=O)O)C(=O)N[C@H](C(=O)N[C@@H](CC(N)=O)C(=O)N[C@@H](CC(C)C)[C@@H](O)CC(=O)N[C@H](C(=O)N[C@@H](C)C(=O)N[C@@H](CCC(=O)O)C(=O)N[C@@H](Cc4ccccc4)C(N)=O)C(C)C)C(C)C)CC3)c3ccc(=[N+](CC)CC)cc-3oc2c1 (X4-RR[βAla]E(Piperazinyl(4-RhodamineB))[βAla]GEVN[Sta]VAEF-NH2)
inhibition [1]: inactive

The remaining lines, values ahead:

inhibition [1]: inactive
Structure (SMILES): CC(C)C[C@H](NC(=O)[C@H](CC(N)=O)NC(=O)[C@@H](NC(=O)[C@@H](N)CCC(=O)O)C(C)C)[C@@H](O)CC(=O)N[C@H](C(=O)N[C@@H](C)C(=O)N[C@@H](CCC(=O)O)C(=O)N[C@@H](Cc1ccccc1)C(=O)NCCOCCOCCOCCOCCC(=O)NCCOCCOCCOCCC(=O)NCCOCCOCCOCCOCCC(=O)NCCOCCOCCOCCC(=O)NCCOCCOCCOCCOCCC(N)=O)C(C)C (H-EVN[Sta]VAEF[PEG4][PEG3][PEG4][PEG3][PEG4]-NH2)

inhibition [12]: Active | inhibition [13]: Active
Structure (SMILES): CCCCCCCCCCCCCCOC(=O)C[C@H](NC(=O)CCOCCOCCOCCOCCNC(=O)CCOCCOCCOCCNC(=O)CCOCCOCCOCCOCCNC(=O)CCOCCOCCOCCNC(=O)CCOCCOCCOCCOCCNC(=O)[C@H](Cc1ccccc1)NC(=O)[C@H](CCC(=O)O)NC(=O)[C@H](C)NC(=O)[C@@H](NC(=O)C[C@H](O)[C@H](CC(C)C)NC(=O)[C@H](CC(N)=O)NC(=O)[C@@H](NC(=O)[C@@H](N)CCC(=O)O)C(C)C)C(C)C)C(N)=O (H-EVN[Sta]VAEF[PEG4][PEG3][PEG4][PEG3][PEG4]D(X2)-NH2)
